Assay outcomes deposited in PubChem by The Scripps Research Institute Molecular Screening Center.
TAAR1 antag = human TAAR1 antagonism; inhibition, % at 3 µM; AID 624466; actives 1.5% (n = 360,000); CHO RD-HGA16 TAAR1, Fluo-8 calcium fluorescence, antagonist; Q96RJ0;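 active = inhibition above a per-plate cutoff, the mean inhibition of test compounds on that plate plus 3 SD, cut at about 49% in these data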
Target sequence (Q96RJ0 whole entry, looked up): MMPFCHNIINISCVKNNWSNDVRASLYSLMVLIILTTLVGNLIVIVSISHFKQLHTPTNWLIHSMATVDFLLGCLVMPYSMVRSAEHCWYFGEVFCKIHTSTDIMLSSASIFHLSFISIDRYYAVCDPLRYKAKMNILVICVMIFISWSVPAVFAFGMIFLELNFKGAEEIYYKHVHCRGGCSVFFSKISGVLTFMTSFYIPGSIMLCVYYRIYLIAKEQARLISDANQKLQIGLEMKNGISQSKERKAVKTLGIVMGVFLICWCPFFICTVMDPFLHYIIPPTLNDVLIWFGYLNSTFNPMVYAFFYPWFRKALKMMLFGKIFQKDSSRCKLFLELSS
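Test system: hTAAR1-expressing CHO RD-HGA16 cells, Gα16-coupled; Probe or stimulus: EC80 β-phenethylamine stimulus; Compound dosing: single nominal final test compound concentration of 3 µM; Timing: 140 s kinetic read after compound, 140 s after agonist; Signal: Fluo-8 calcium-sensitive fluorescence; Measure: % inhibition of agonist calcium response; Controls: DMSO and EC80 PEA controls.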
M1 ag = agonists of human M1 muscarinic receptor; P11229; actives 0.33% (n = 360,000); CHO-K1 hM1, Fluo-8 calcium fluorescence, agonist mode; 0% DMSO, 100% acetylcholine EC100; AID 588814; activation, % at 3 µM;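 active = activation above the run's mean compound activation plus 3 SD, cut at about 16% in these data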;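 note: peak over basal fluorescence ratio within a 140 s kinetic read after compound addition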
TAAR1 ag = human TAAR1 agonism. CHO RD-HGA16 TAAR1, Fluo-8 calcium fluorescence; vehicle wells 0%, saturating PEA agonist 100%. actives 0.99% (n = 360,000). activation, % at 3 µM;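 active = activation above the mean activation of all test compounds in the run plus 3 SD, cut at about 38% in these data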
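System: CHO-derived RD-HGA16 cells with stable Gα16 and human TAAR1. Times: 17-24 h plating, Fluo-8 75 min 37 °C, 30 min RT. Measured by: calcium-sensitive Fluo-8 signal, excitation 470-495, emission 515-575 nm. Read-out basis: % activation relative to PEA EC100 response. Control set: DMSO and PEA EC100. Repeats: no replicates (n 1).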
M1 PAM = positive allosteric modulators of human M1 muscarinic receptor; CHO-K1 hM1, Fluo-8 calcium fluorescence, ACh EC20; 0% = ACh EC20, 100% = maximal ACh; P11229; actives 0.088% (n = 360,000); activation, % at 3 µM; in the data active = activation above about 19%, passing the limit was not always enough
CHRM1 antagonist = antagonists of human M1 muscarinic receptor. CHO-K1 hM1, Fluo-8 calcium fluorescence, ACh EC80 antagonist. AID 588852. actives 1.3% (n = 360,000). P11229. inhibition, % at 3 µM;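 active = percent inhibition above its own plate's cutoff, namely the mean of that plate's compound wells plus 3 SD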;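 note: peak over basal fluorescence ratio during 140 s after agonist addition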
HTR2A ag = mouse HTR2A agonism via beta-arrestin recruitment | CHO-K1 mHTR2A beta-arrestin complementation, luminescence; percent of 30 µM serotonin response | activation, % at 7.6 µM | AID 624169 | P35363 | actives 0.66% (n = 360,000);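 active = activation above a run cutoff, the mean activation of all tested compounds plus 3 SD, cut at about 14% in these data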
A number is an active result; n = inactive; x = no result given. Sampled rows, rich in hits. Any-hit rate of the full collection: about 3.9%.

SMILES	TAAR1 antag	M1 ag	TAAR1 ag	M1 PAM	CHRM1 antagonist	HTR2A ag
CC1CCC2(CC1)OCC1(CCC3(COC4(CCC(C)CC4)OC3)C1=O)CO2 (stereo unspecified)	n	n	n	n	n	n
COC(=O)Cc1ccc(OC2(C)CCN(Cc3ccccc3OC(F)F)C2)cc1 (stereo unspecified)	n	n	n	n	55	n
O=C1N=C(N2CCOCC2)S/C1=C/c1ccc(-c2ccc(F)cc2)o1	n	n	n	n	n	n
COC(=O)N1c2ccccc2C=Cc2ccccc21	n	n	n	n	n	n
O=C(C1CCN(c2nnc(-n3cccc3)s2)CC1)N1CCN(c2cccc(C(F)(F)F)c2)CC1	n	n	n	n	40.1	n
COc1ccc(OC)c(CCNC(=O)CN2C(=O)CCSc3ccccc32)c1	n	n	n	n	n	n
COc1ccc(OCC(=O)Nc2cc(S(=O)(=O)N3CCCC3)ccc2Cl)cc1	61.4	n	39.1	n	n	n
Cc1c(NC(=O)COC(=O)C2=COCCO2)cccc1[N+](=O)[O-]	n	n	n	n	n	n
Cc1cc(N2CCOCC2)nc(NCc2ccccc2)n1	n	n	49	n	n	n
COc1ccccc1NS(=O)(=O)c1cccc(NC(=O)Nc2cccc(Cl)c2)c1	79	n	n	n	n	n
O=C(NCCN1CCCC1)C(c1ccccc1)c1ccccc1	n	n	n	n	n	n
CCS(=O)(=O)N1CCN(c2ccccn2)CC1	n	n	n	n	n	n
CCN1CCN(C2=CC3=CC(=C(C#N)C#N)CCC3CC2)CC1 (stereo unspecified)	x	591	x	n	101	n
CC(=O)c1cccc(NC(=O)C2(C)Cc3c(-c4cccc(C(F)(F)F)c4)ccnc3O2)c1 (stereo unspecified)	n	n	n	n	n	n
O=C(NCCCSc1ccccc1)c1cc(Br)ccc1O	n	n	n	n	31	n
CCN(CCO)Cc1csc2c(Br)cccc12	n	n	n	23.1	n	n
CCc1nc2ccccc2c(C(=O)OCC(=O)Nc2cccc(S(=O)(=O)N3CCOCC3)c2)c1C	n	n	n	n	27.9	n
COc1ccccc1-n1nc(C(=O)NCc2ccco2)c2ccccc2c1=O	n	n	n	n	15	n
Cc1cc(C)n(-c2ccc(F)cc2CN2CCN(Cc3ccccc3)C(CCO)C2)n1 (stereo unspecified)	n	n	n	n	39	n
COc1ccccc1C(CNC(=O)c1ccco1)N1CCCC1 (stereo unspecified)	n	n	n	n	73	n
Cc1ccc(NC(=O)c2nc[nH]c2C(=O)NCCCCNC(=O)c2[nH]cnc2C(=O)Nc2ccc(C)cc2)cc1	60	n	n	n	n	n
Cc1cccc(NC(=O)C2CCCN(c3ncnc4c3nc3n4CCCCC3)C2)n1 (stereo unspecified)	n	n	n	n	n	n
C[n+]1c(-c2ccccc2)cc2c(=Cc3ccccc3)c3ccccc3n21	n	n	n	n	46	n
Cn1c(N)c(-c2ccccc2)c2ccc([N+](=O)[O-])cc2c1=O	n	62	n	n	42	n
CC(C)c1[nH]nc2c1C(c1ccc3c(c1)OCO3)NC2=O (stereo unspecified)	n	x	n	x	x	x
SMILES	TAAR1 antag	M1 ag	TAAR1 ag	M1 PAM	CHRM1 antagonist	HTR2A ag
Cc1nn(-c2ccc(Cl)cn2)c2c1C(=O)CC(C)(C)C2Br (stereo unspecified)	n	n	n	n	n	n
CN1CCN(C2=CC3=CC(=C(C#N)C#N)CCC3CC2)CC1 (stereo unspecified)	x	896	x	n	103	n
CN(C)CCCN(C(=O)c1ccc(S(=O)(=O)N2CCc3ccccc3C2)cc1)c1nc2c(F)cccc2s1	n	n	n	n	n	n
O=C(CNC(=O)c1ccc2c(c1)OCO2)N/N=C(Br)/C=C/c1ccccc1	n	n	41	n	n	n
O=C(Nc1ccccc1C(=O)Nc1nnc(C(F)(F)F)s1)c1ccccc1Cl	n	n	n	n	34.3	n
N#Cc1c(N)n(Cc2ccccc2)c(=O)c2cc([N+](=O)[O-])ccc12	n	n	n	n	n	n
O=C(N/N=C/C=C/c1ccccc1)c1ccncc1	n	n	n	n	n	n
Cc1cc(N2CCCC2=O)cc(C)c1S(=O)(=O)NCCOc1ccc(C(C)(C)C)cc1	n	n	n	n	39	n
Cc1ccc2cc(CN(Cc3nnnn3C3CCCCC3)CC3CCCO3)c(=O)[nH]c2c1 (stereo unspecified)	n	n	n	n	n	n
C/C(CC(=O)Nc1cccc(C(F)(F)F)c1)=N\NC(=O)C1CCCCC1	n	n	n	n	n	n
O=C(Nc1ccc(Cl)c(Cl)c1)OCc1cccnc1	n	n	n	n	33	n
CCc1ccc(NC(=S)N(CCN2CCOCC2)Cc2ccccc2F)cc1	n	n	n	n	n	n
CN(C)C(=S)N=c1ssc(=S)n1Cc1cccnc1	n	n	n	n	n	n
COC(=O)C1=C(C)N(Cc2ccc(C(F)(F)F)cc2)C(=NCc2ccccc2)NC1c1cccc(C(F)(F)F)c1 (stereo unspecified)	n	x	n	x	x	x
CSc1ncccc1C(=O)N1CCCC(N2CCN(c3ccccc3C)CC2)C1 (stereo unspecified)	n	n	n	n	n	n
CC(=O)/C(C(=N)N1CCN(C(c2ccccc2)c2ccccc2)CC1)=C(\C)O	n	n	n	n	99	n
CC(=O)Nc1ccc(NC(=O)C(=O)NCC(c2ccco2)N2CCc3ccccc32)cc1 (stereo unspecified)	n	n	n	n	n	n
Cc1noc(C)c1COc1ccc(C(=O)OCC(=O)N2c3ccccc3NC(=O)C2(C)C)cc1	67.2	n	n	n	n	n
COc1ccc(-n2nc(C(=O)NCC(=O)N3CCN(Cc4ccc5c(c4)OCO5)CC3)c3ccccc3c2=O)cc1OC	n	n	n	n	41	n
CCN(c1ccccc1)S(=O)(=O)c1ccc(C(=O)Nc2cccc(NC(C)=O)c2)cc1	n	n	n	n	n	n
COC(=O)C1(C(=O)OC)C[C@H](/C=C/c2ccccc2)N(Cc2ccccc2OC)[C@@H]1c1ccc(F)cc1	n	x	n	x	x	n
CCOC(=O)C1CCCN(CC(O)COc2ccc(OC)cc2C(C)(C)C)C1 (stereo unspecified)	n	60	39	n	32	n
COc1cc(C(=O)NCC(c2ccco2)N2CCCC2)ccc1OCc1ccc(Cl)cc1Cl (stereo unspecified)	n	n	n	n	49	n
CC(=O)c1cccc(N2C(=O)CC(N3CCN(S(=O)(=O)c4ccc(Cl)cc4)CC3)C2=O)c1 (stereo unspecified)	n	n	n	n	n	n
